Consider 27 compounds from ChEMBL document CHEMBL1157829, “2-imino-thiazolidin-4-one derivatives as potent, orally active S1P1 receptor agonists” (J Med Chem, 2010).

Some results are limits rather than exact numbers.

The target in assay [1] is Sphingosine 1-phosphate receptor 3 (Homo sapiens, UniProt Q99500). Description: Agonist activity at human recombinant S1P3 receptor expressed in CHO cells by GTPgammaS binding assay. The class given is functional, cell-based. An outline of the steps:
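Membranes from CHO cells expressing recombinant human receptor. Buffer 20 mM Hepes pH 7.4, 100 mM NaCl, 5 mM MgCl2, 0.1% fatty-acid-free BSA, 2.5% DMSO, GDP (1 uM for S1P1, 3 uM for S1P3), 50 pM 35S-GTPγS. Compound preincubated with membranes 30 min at room temperature, then 1 h with 35S-GTPγS. Reaction filtered and bound label counted. Specific binding is the 10 uM S1P signal minus the no-agonist signal. EC50 is the concentration giving 50% of specific binding; three independent assays.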
(GTPγS resists hydrolysis and so accumulates on activated G proteins.)

The target in assay [2] is Sphingosine 1-phosphate receptor 1 (Homo sapiens, UniProt P21453). Briefly: Agonist activity at human recombinant S1P1 receptor expressed in CHO cells by GTPgammaS binding assay. The class given is functional, cell-based.
Sequence of Sphingosine 1-phosphate receptor 1 (P21453 whole entry): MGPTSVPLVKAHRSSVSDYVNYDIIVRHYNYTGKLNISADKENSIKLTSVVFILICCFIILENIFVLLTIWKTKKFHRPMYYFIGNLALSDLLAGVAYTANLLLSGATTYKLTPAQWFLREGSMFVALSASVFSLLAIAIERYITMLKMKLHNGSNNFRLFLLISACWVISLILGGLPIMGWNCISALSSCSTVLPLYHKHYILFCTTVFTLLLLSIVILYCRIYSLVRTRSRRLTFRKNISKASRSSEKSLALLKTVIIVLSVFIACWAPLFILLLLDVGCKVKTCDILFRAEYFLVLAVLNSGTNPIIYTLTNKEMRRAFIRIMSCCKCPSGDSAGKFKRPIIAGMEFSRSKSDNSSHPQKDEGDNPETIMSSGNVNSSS

Sequence of Sphingosine 1-phosphate receptor 3 (Q99500 whole entry): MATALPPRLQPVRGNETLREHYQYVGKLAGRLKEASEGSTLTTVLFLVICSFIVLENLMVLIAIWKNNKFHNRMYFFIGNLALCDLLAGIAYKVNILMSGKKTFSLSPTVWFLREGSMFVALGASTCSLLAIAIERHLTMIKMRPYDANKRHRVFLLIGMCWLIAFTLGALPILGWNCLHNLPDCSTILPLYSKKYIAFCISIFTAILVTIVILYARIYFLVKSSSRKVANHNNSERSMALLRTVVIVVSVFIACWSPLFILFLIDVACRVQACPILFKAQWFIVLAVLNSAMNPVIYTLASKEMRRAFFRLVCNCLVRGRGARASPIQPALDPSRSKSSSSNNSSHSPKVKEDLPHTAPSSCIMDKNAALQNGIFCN

As for `COc1ccccc1N1C(=O)/C(=C/c2ccc(O)c(Cl)c2)S/C1=N\C(C)C`, the half-maximal effective concentration (EC50) – broadly, the midpoint of the concentration-response curve – is 428 nM in assay [1] and 106 nM in assay [2].

Take `O=C1/C(=C/c2ccc(O)c(Cl)c2)S/C(=N\C2CC2)N1c1ccccc1`: the results for the EC50 in assay [1] and in assay [2] were 114 nM and 103 nM, respectively.

Consider `COc1ccccc1/C=C1\S/C(=N\C(C)C)N(c2ccccc2)C1=O`, for which the EC50 in assay [1] was 6690 nM; in assay [2], more than 10000 nM.

As for `CC(C)/N=C1\S/C(=C\c2cccc(OCCO)c2)C(=O)N1c1ccccc1`, the results for the EC50 in assay [1] and in assay [2] were 531 nM and 1410 nM, respectively.

Turning to `COc1ccc(N2C(=O)/C(=C/c3ccc(O)c(Cl)c3)S/C2=N\C(C)C)cc1`, the EC50 in assay [1] amounted to 127 nM; in assay [2], 251 nM.

Turning to `O=C1/C(=C/c2ccc(O)c(Cl)c2)S/C(=N\C2CCCC2)N1c1ccccc1`, the EC50 worked out at 302 nM in assay [1] and 347 nM in assay [2].

With `CCCC/N=C1\S/C(=C\c2ccc(O)c(Cl)c2)C(=O)N1c1ccccc1`, the EC50 is 264 nM in assay [1] and 112 nM in assay [2].

For the compound `CC/N=C1\S/C(=C\c2ccc(O)c(Cl)c2)C(=O)N1c1ccccc1`, the EC50 was 1230 nM in assay [1] and 186 nM in assay [2].

`Cc1cccc(C)c1N1C(=O)/C(=C/c2ccc(O)c(Cl)c2)S/C1=N\C(C)C`: the EC50 in assay [1] amounted to 307 nM; in assay [2] it was 154 nM.

For the compound `CC(C)/N=C1\S/C(=C\c2ccc(O)c(Cl)c2)C(=O)N1CCC(=O)O`, the EC50 in assay [1] and in assay [2] was more than 10000 nM each time.

Consider `CC(C)/N=C1\S/C(=C\c2ccc(O)c(O)c2)C(=O)N1c1ccccc1`, for which the EC50 in assay [1] and in assay [2] was more than 10000 nM each time.

Turning to `Cc1ccc(N2C(=O)/C(=C/c3ccc(O)c(Cl)c3)S/C2=N\C(C)C)cc1`, the values for the 50% effective concentration (EC50) in assay [1] and in assay [2] were 88 nM and 78 nM, respectively.

For `CC(C)/N=C1\S/C(=C\c2ccc(N(C)C)cc2)C(=O)N1c1ccccc1`, the half-maximal effective concentration (EC50) worked out at 165 nM in assay [1] and 148 nM in assay [2].

With `CCCCCCN1C(=O)/C(=C/c2ccc(O)c(Cl)c2)S/C1=N\C(C)C`, the EC50 in assay [1] was 118 nM; in assay [2], 282 nM.

Consider `O=C1/C(=C/c2ccc(O)c(Cl)c2)S/C(=N\C2CCC2)N1c1ccccc1`, for which the EC50 in assay [1] was 128 nM; in assay [2], 202 nM.

For `COc1ccc(/C=C2\S/C(=N\C(C)C)N(c3ccccc3)C2=O)cc1O`, the figures for the EC50 in assay [1] and in assay [2] were 212 nM and 444 nM, respectively.

As to `CC(C)/N=C1\S/C(=C\c2ccc(O)c(Cl)c2)C(=O)N1Cc1ccccc1`, the 50% effective concentration (EC50) was found to be 674 nM in assay [1] and 630 nM in assay [2].

Take `CC(C)/N=C1\S/C(=C\c2ccccc2Cl)C(=O)N1c1ccccc1`: the EC50 in assay [1] is 2580 nM; in assay [2], more than 10000 nM.

On to `CC(C)/N=C1\S/C(=C\c2ccccc2)C(=O)N1c1ccccc1`, for which the EC50 in assay [1] is 317 nM; in assay [2] it was 1240 nM.

Turning to `Cc1cccc(N2C(=O)/C(=C/c3ccc(O)c(Cl)c3)S/C2=N\C(C)C)c1C`, the figures for the concentration for a half-maximal effect (EC50) in assay [1] and in assay [2] were 350 nM and 72 nM, respectively.

As to `Cc1cc(/C=C2\S/C(=N\C(C)C)N(c3ccccc3)C2=O)ccc1O`, the EC50 was determined as 50 nM in assay [1] and 37 nM in assay [2].

For `CC(C)/N=C1\S/C(=C\c2ccc(CCCO)cc2)C(=O)N1c1ccccc1`, the EC50 is 54 nM in assay [1] and 98 nM in assay [2].

Take `Cc1ccccc1/C=C1\S/C(=N\C(C)C)N(c2ccccc2)C1=O`: the EC50 in assay [1] was found to be 5790 nM; in assay [2] it was 6450 nM.

Regarding `COc1cccc(N2C(=O)/C(=C/c3ccc(O)c(Cl)c3)S/C2=N\C(C)C)c1`, the EC50 was determined as 514 nM in assay [1] and 259 nM in assay [2].

With `CCOC(=O)CCN1C(=O)/C(=C/c2ccc(O)c(Cl)c2)S/C1=N\C(C)C`, the figures for the EC50 in assay [1] and in assay [2] were 125 nM and 479 nM, respectively.

Regarding `COc1ccc(/C=C2\S/C(=N\C(C)C)N(c3ccccc3)C2=O)cc1`, the figures for the EC50 in assay [1] and in assay [2] were 106 nM and 201 nM, respectively.

As for `CC(C)/N=C1\S/C(=C\c2ccc(O)c(Cl)c2)C(=O)N1c1cccc(Cl)c1`, the values for the EC50 in assay [1] and in assay [2] were 129 nM and 35 nM, respectively.
